Reference: ChEMBL document CHEMBL4609986 (Bioorg Med Chem, 2020)

What was measured:
[1] = biological target: T1, AURKB (Aurora kinase B) (Homo sapiens, UniProt Q96GD4); assay: Inhibition of AURKB in human HEK293T cells assessed as reduction in cell viability at 3 uM measured after 48 hrs relative to control; type: cell-based, HEK-293T
How it was run: (§1)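 HEK293T cells treated 48 h with the compound alone or combined with a second kinase inhibitor at the stated level, then fixed, stained and counted. Cell number expressed as a percentage of untreated wells; n = 4-16.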

[2] = biological target: T1, AURKB (Aurora kinase B); assay: Inhibition of AURKB in human HEK293T cells assessed as reduction in cell viability at 10 uM measured after 48 hrs relative to control; type: cell-based, HEK-293T; how it was run: as §1
[3] = biological target: Aurora kinase B (Homo sapiens, UniProt Q96GD4); assay: Inhibition of AURKB in human HEK293T cells assessed as reduction in cell viability at 10 uM measured after 48 hrs; type: cell-based; details: hek-293t; how it was run: as §1
Aurora kinase B, sequence (Q96GD4 whole entry): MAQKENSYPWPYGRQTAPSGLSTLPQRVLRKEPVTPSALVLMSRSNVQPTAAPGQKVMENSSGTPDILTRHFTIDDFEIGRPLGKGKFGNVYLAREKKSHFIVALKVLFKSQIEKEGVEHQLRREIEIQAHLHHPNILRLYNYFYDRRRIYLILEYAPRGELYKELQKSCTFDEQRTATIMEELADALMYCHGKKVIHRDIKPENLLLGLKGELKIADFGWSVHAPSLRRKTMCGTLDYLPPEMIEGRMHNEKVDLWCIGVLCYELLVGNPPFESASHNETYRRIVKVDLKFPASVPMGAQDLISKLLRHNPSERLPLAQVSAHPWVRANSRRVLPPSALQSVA

T1 sequence (Q96GD4 whole entry): as above

O=C(O)[C@]1(Cc2cccc(Nc3nccs3)n2)CC[C@@H](Oc2cccc(Cl)c2F)CC1 [MK-5108] gave an inhibition at 48 h, 3 µM [1] of 24%.
Work on O=C(NC[C@H](O)CO)c1ccncc1Nc1ccc(I)cc1F [PIMASERTIB] yielded an inhibition at 48 h, 10 µM [2] of 10%.
In the case of Cn1c(=O)c(F)c(Nc2ccc(I)cc2F)c2c(=O)n(C[C@@H](O)CO)cnc21 [TAK-733], the “inhibition (INH)” value [3] was “Not Active”.
